Bioassay records from PubChem BioAssay.
Shown are actives, neighbours in structure and some others; about 3.2% of the full set was active somewhere.
Hck Nef HTS: blocks Nef-activated human Hck kinase; P08631; inhibition, % at 20 µM; Recombinant Hck-YEEI plus Nef, Z-Lyte FRET kinase assay; actives 0.68% (n = 220,000);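 active = Hck-Nef kinase inhibition above about 50%, limit read from the data; inactive = inhibition below that limit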;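 note: 0% = DMSO with Hck plus Nef and 100% = Hck alone without Nef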
Mcl1-Noxa inh: disrupts binding of human Mcl-1 to Noxa peptide | Q07820 | TR-FRET Mcl-1/Noxa peptide binding, 2 h | inhibition, % at 21.7 µM | actives 1.5% (n = 220,000) | AID 1022;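 active = compounds that cut the protein-peptide binding signal by more than 50% relative to plate controls in a single-dose test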;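 note: His-tagged Mcl-1 with rhodamine Noxa BH3 peptide and terbium anti-His antibody; 0% = Mcl-1 plus Noxa peptide wells and 100% = peptide-only wells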
Target sequence (Q07820 whole entry, looked up): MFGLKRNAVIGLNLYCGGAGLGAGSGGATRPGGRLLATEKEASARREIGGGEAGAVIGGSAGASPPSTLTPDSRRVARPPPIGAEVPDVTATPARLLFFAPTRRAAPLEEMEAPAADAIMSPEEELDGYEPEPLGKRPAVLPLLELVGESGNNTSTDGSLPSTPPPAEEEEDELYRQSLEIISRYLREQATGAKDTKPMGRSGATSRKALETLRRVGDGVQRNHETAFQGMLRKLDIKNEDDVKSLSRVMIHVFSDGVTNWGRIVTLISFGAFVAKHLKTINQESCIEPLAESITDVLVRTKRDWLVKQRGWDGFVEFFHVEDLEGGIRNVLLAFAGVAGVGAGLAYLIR
Bim-Mcl-1: disrupts Bim peptide binding to human Mcl-1. inhibition, % at 10 µM. Q07820. actives 0.1% (n = 190,000). Bead-based flow cytometry, Bim peptide-Mcl-1 binding; in the data active = inhibition above about 40%;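 note: 0% = no compound tracer wells and 100% = peptide blocker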
Mcl1-Bid inh: disrupts binding of human Mcl-1 to Bid peptide; Q07820; actives 0.97% (n = 220,000); inhibition, % at 21.7 µM; TR-FRET Mcl-1/Bid-Dy647 peptide binding, 1536-well;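 active = compounds that cut the binding signal by more than half at the single screening dose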;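 note: His-tagged Mcl-1 with europium anti-His antibody binding Bid BH3 peptide; 0% = Mcl-1 plus peptide wells and 100% = peptide-only wells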
14-3-3 Bad inh: disrupts binding of bovine 14-3-3 zeta to phospho-Bad peptide; TR-FRET 14-3-3zeta/Dy647-pBad peptide displacement, 1 h; inhibition, % at 21.7 µM; P63103; actives 0.71% (n = 220,000); AID 781;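 active = inhibition above about 70%, limit read from the data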;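 note: 0% = full 14-3-3 plus peptide FRET controls and 100% = background without 14-3-3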
Target sequence (P63103 whole entry, looked up): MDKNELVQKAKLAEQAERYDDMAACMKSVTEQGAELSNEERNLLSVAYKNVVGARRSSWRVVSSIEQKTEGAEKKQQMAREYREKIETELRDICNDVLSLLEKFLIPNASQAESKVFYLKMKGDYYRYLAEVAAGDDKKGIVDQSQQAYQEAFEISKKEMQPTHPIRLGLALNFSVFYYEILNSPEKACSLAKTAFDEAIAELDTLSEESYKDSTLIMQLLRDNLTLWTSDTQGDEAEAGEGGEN
Biofilm kill mix: mixture kills Candida albicans biofilm cells; C. albicans biofilm persisters + clotrimazole, fluorescence viability; primary screen in compound mixtures of four per well; inhibition, % at 7.6 µM; actives 0.02% (n = 120,000);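 active = inhibition above 30.3% in the primary screen of four-compound pools, then above 30% when the compound was retested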;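 note: compounds exposed to preformed 24 h biofilms for 48 h; 0% = untreated biofilm control and 100% = clotrimazole plus chlorhexidine kill blank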
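Incubation: 24 h biofilm formation, then 48 h compound exposure, 37 °C | Material: C. albicans biofilms | Buffer or medium: RPMI/MOPS medium, pH 7.0 | Measured by: 2-h Alamar Blue fluorescence, 535/590 nm excitation/emission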
Active calls of the source: *; x = no result shown; [ ] = remark or other dose.

SMILES | Hck Nef HTS | Mcl1-Noxa inh | Bim-Mcl-1 | Mcl1-Bid inh | 14-3-3 Bad inh | Biofilm kill mix
O=C(CSc1ccc2nnc(-c3ccc(F)cc3)n2n1)NCc1ccco1 | 9 | 62* | -7 | -17 | 2 | 16
O=C(Cc1ccc([N+](=O)[O-])cc1)N1N=C(C2CC2)CC1(O)C(F)(F)F (stereo not drawn) | -13 | 8 | 0 | -1 | 91* | 12
COc1ccc2[nH]c(=O)c(CN(C3CCCCC3)C(c3nnnn3Cc3ccco3)C(C)C)cc2c1 (stereo not drawn) | 5 | 57* | -10 | -17 | -10 | x
Cc1ccc(Cn2c(=N)n(CC(O)COc3ccccc3)c3ccccc32)cc1 (stereo not drawn) | -2 | 17 | 0 | -6 | 2 | x
COc1cc(/C=C(/C#N)c2nc3ccccc3[nH]2)ccc1OC(=O)c1ccco1 | 4 | 13 | -6 | -2 | -11 | x
Oc1cccc(NC(=S)Nc2ccccc2)c1 | 27 | 23 | x | -75 | 99* | 18
CCC(C)C(NC(=O)[C@@H](NC(=O)c1ccccc1F)C(C)C)C(=O)OC (stereo partly drawn) | 3 | -10 | 0 | -11 | 12 | x
Cc1ccc2nc(/C(C#N)=C\c3cc(O)ccc3[N+](=O)[O-])[nH]c2c1 | -6 | 21 | 0 | -37 | 9 | 14
CCOC(=O)C1(CCC(C)C)CC(CSc2nc3ccccc3[nH]2)OC1=O (stereo not drawn) | 1 | 18 | 0 | 39 | 57 | x
CC1CN(C2CCN(S(=O)(=O)Cc3ccccc3)CC2)CC(C)O1 (stereo not drawn) | -1 | 14 | 0 | 51* | 67 | x
O=C(/C=C/c1ccco1)N(c1ccccn1)c1ccccn1 | 27 | 62* | 3 | -66 | 2 | 10
CCOC(=O)c1sc2nc3c(SCC(=O)O)cc(C(=O)c4cc(F)ccc4O)cn3c(=O)c2c1C | 2 | 86* | 1 | -130 | 4 | 11
Cc1ccc(C(=O)Nc2ccc(N3CCCC3)cc2)cc1 | 11 | 78* | -1 | -35 | -8 | 11
COc1ccc(OC)c(C(c2nnnn2CCC(C)C)N2CCN(C(=O)c3ccco3)CC2)c1 (stereo not drawn) | -2 | 16 | 12 | 19 | 48 | x
CCN(CCCNC(=O)c1ccc(N2CCCC2=O)cc1)c1cccc(C)c1 | 0 | 2 | 0 | -38 | 80* | x
CCOc1ccccc1C(=O)NC(C)c1ccc2c(c1)OCO2 (stereo not drawn) | 4 | -13 | -3 | 0 | 7 | x
COC(=O)c1sc(NC(=O)/C=C/c2ccc(C)cc2)nc1C | 7 | 4 | -2 | -11 | 9 | 7
O=C(COC(=O)c1cc[n+]([O-])cc1)NCc1ccccc1Cl | 20 | 72* | 0 | -13 | -2 | 18
COCCn1c(C)nnc1SCC(=O)Nc1ccccc1[N+](=O)[O-] | 26 | 24 | 2 | -21 | -2 | 29
COc1ccc(NC(=O)c2cc(-c3ccco3)nc3ccccc23)cc1S(=O)(=O)N1CCOCC1 | 33 | 101* | x | -25 | 49 | 18
CCC1=NN2C(=N)/C(=C/c3c(C)nn(-c4ccccc4)c3Cl)C(=O)N=C2S1 | 10 | 13 | -2 | -65 | 0 | 12
COc1ccc(NC(=O)c2cc(OC)c(OC)c(OC)c2)cc1S(=O)(=O)N1CCCCC1 | 20 | 3 | -1 | 38 | -11 | 5
ClCC1=Nc2cccc3cccc(c23)N1 | 27 | 58* | x | -75 | 8 | 1
O=C(c1ccccc1)c1c(O)nc(-c2ccccc2)n(-c2ccccc2)c1=O | 7 | 20 | -1 | -12 | -19 | 19
COc1ccc(CCNC(=O)/C=C/c2ccc(OC)c(S(=O)(=O)N3CCOCC3)c2)cc1 | 17 | 6 | x | -18 | -3 | 12
SMILES | Hck Nef HTS | Mcl1-Noxa inh | Bim-Mcl-1 | Mcl1-Bid inh | 14-3-3 Bad inh | Biofilm kill mix
CCOc1cc(/C=N/OC(C)=O)ccc1OCc1ccccc1 | 10 | -10 | 1 | -25 | -5 | 10
Cc1cnc(C(=O)Nc2ccc(N3CCCCC3)cc2)cn1 | 27 | 6 | -4 | -34 | 0 | 10
CCOC(=O)c1sc(N=NC2=C(O)CCCC2=O)c(C(=O)OCC)c1C | 51* | 24 | 3 | -57 | -26 | 3
Cc1cc(N)n(-c2ncnc3scc(-c4ccccc4)c23)n1 | 0 | 17 | 0 | -60 | -8 | x
COCCN(C(=O)Cc1cccs1)c1nnc(-c2ccncc2)s1 | 1 | 21 | -2 | -48 | 82* | x
CC(C)OC(=O)c1ccccc1C(=O)c1ccc(N)c([N+](=O)[O-])c1 | 21 | 61* | 4 | -59 | 43 | 7
Cc1cccc(OCCCC(=O)NCC(=O)Nc2cccc(C)c2C)c1 | 19 | 2 | -4 | -10 | 0 | 11
S=c1[nH]nc(-c2ccccn2)n1/N=C/c1ccc(-c2ccccc2Cl)o1 | 76* | 23 | 0 | -111 | -15 | 6
O=C(O)CCCC(=O)Nc1cccc(C(=O)Nc2ccccc2C(=O)O)c1 | 2 | 29 | 0 | 82* | 65 | 7
Cc1ccc(NC(=O)C2CC(=O)N(CCc3ccccc3)C2)c(C)c1 (stereo not drawn) | 5 | 12 | 0 | -16 | -19 | 20
O=C(NNC(=O)c1sccc1-n1cccc1)c1cccs1 | 20 | 13 | 0 | -11 | 0 | -24
O=C(NCc1cccnc1)/C(=C\c1ccc(-c2cccc(Cl)c2)o1)S(=O)(=O)c1ccccc1 | 2 | 47 | -7 | 49 | 1 | 20
O=c1ccc2c(o1)/C(=C/C=C(Cl)Cl)CCC2 | 2 | 49 | 0 | 59* | 21 | x
O=S(=O)(NC1CCCCC1Oc1ccccc1)c1ccccc1 (stereo not drawn) | 1 | 8 | -2 | -10 | 4 | 8
Cc1cccc(C(=O)N(Cc2nc3ccccc3c(=O)[nH]2)C2CCCCC2)c1 | 28 | 7 | -1 | -4 | -7 | 9
O=c1c2ccccc2c(C=Nc2cccc(O)c2)c(O)n1-c1ccc2c(c1)OCO2 | 15 | 50 | -4 | 60* | 23 | x
CC(OC(=O)c1ccc2c(=O)n3c(nc2c1)CCCCC3)C(=O)Nc1ccc(Cl)cn1 (stereo not drawn) | 3 | 13 | -5 | 4 | -8 | 10
Cc1ncsc1C(=O)O | 23 | -1 | -1 | -13 | -6 | 1
COc1cc(OC)cc(C(=O)N[C@H](C(=O)Nc2nc(-c3ccc(F)c(F)c3)cs2)C(C)C)c1 | 31 | -1 | 0 | 2 | -2 | 23
O=C(Nc1cccc2nsnc12)c1ccc(-c2ccc(Br)cc2)o1 | 10 | 27 | -1 | 63* | -6 | x
CC1N(C)c2cccc3cccc(c23)N1C | 8 | 63* | 11 | -11 | -5 | 9
CCC(C)Nc1nc(-c2ccc3c(c2)NC(=O)CO3)cs1 (stereo not drawn) | 0 | 14 | 2 | 21 | 81* | x
CCn1c(SCC(=O)Nc2nc3ccc(C)cc3s2)nc2c(c1=O)SC(C)C2 (stereo not drawn) | 1 | 29 | -1 | 56* | -2 | x
Nc1nc(C(F)(F)F)cc(=O)n1N | -11 | -7 | 1 | -11 | -8 | 3
